# Source: PubChem BioAssay (several laboratories)
# Many of the other results were omitted from the sample, so hits are more common in it than they were.
# H69AR growth 86K: proliferation blockers of H69AR lung cancer cells, primary screen, cell-based, human, 86K library. H69AR lung tumor viability, ATP luminescence, 72 h; stronger effect = lower value. viability, % at 10 µM. 85,000 compounds, 6% hits;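 active means viability at or below 40%; inactive means viability above 40%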;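 further: multidrug resistant small cell line overexpressing MRP-1 efflux transporter; 100% = mean luminescence of untreated control wells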
# Lung fibro prol: antiproliferative effect on LL 47 fibroblasts – human, LL 47 cells, CellTiter-Glo luminescence, primary screen; LL 47 human lung fibroblast viability, ATP luminescence; stronger effect = lower value; viability, % at 10 µM; 85,000 compounds, 1.1% hits; AID 719, 2007;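 active means viability at or below 50% in the single dose screen; inactive means viability above 50%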;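 further: compound exposure lasted 72 h before the ATP readout; 100% = median luminescence of untreated cell-only wells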
#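 Test system: LL 47 human lung fibroblasts / Incubation: 72 h compound exposure at 37 °C after overnight plating / Technique: luminescent ATP detection, CellTiter-Glo / Compound dosing: 0.1% DMSO in all compound wells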
# bCat KO growth: primary screen for growth suppressors in beta-catenin knockout HCT116 cells (colon tumor, human) | viability, % at 10 µM | HCT116 beta-catenin knockout viability, CellTiter-Glo, 60 h; stronger effect = lower value | 140,000 compounds, 1.5% hits | AID 818, 2007;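 active means viability at or under a set limit, the compound median less 4 SD, cut at about 6% in these data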;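 further: 0% = Hyamine 1622 control at 20 µM and 100% = untreated cell control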
# HUVEC inhibit: inhibitors of HUVEC proliferation, primary screen, cell-based, 384-well | viability, % at 10 µM (by protocol) | CellTiter-Glo luminescence, 72 h; stronger effect = lower value | 86,000 compounds, 1.1% hits;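 active means viability at or below 30%; inactive means viability above 30%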;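 further: 100% = median luminescence of DMSO-only cell control wells on each plate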
# Candida biofilm: clotrimazole potentiators killing Candida biofilms, primary screen, with clotrimazole, Alamar Blue; AID 834, 2007; inhibition, % at 6 µM; 85,000 compounds, 0.14% hits; C. albicans biofilm + clotrimazole;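 active means inhibition above 20%; inactive means inhibition below 20%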;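 further: preformed 24 hr biofilms exposed to compound for 48 hr; 0% = biofilm without compound and 100% = blank killed by clotrimazole plus chlorhexidine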
# HCT116 PTEN-null: growth suppression of PTEN-null HCT116, primary screen, cell-based, CellTiter-Glo | HCT116 PTEN-null viability, 60 h; stronger effect = lower value | viability, % at 10 µM | 140,000 compounds, 1.2% hits | AID 827, 2007;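 active means viability at or below a set limit, 4 SD under the median of all tested compounds, cut at about 3.7% in these data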;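 further: PTEN knockout HCT116 line with beta catenin targeted HCT116 as companion control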
# Numbers without * were called inactive; nt = no result given.
SMILES,H69AR growth 86K,Lung fibro prol,bCat KO growth,HUVEC inhibit,Candida biofilm,HCT116 PTEN-null
CCCc1nn(-c2cc(Cl)ccc2OC)c2c1C(=O)CC(C)(C)C2,21.8*,80.0,55.0,85.2,11.9,52.7
O=c1/c(=C\c2cccnc2)sc2nc3ccccc3n12,73.3,103.1,94.5,84.0,nt,99.9
O=C1NC(Cc2c[nH]c3ccccc23)C(=O)N1CCOc1ccccc1 (stereo not given),93.8,91.6,97.8,96.7,-3.0,98.4
Cc1ccccc1C=Nc1ccccc1C(N)=O,nt,nt,31.7,nt,nt,31.8
CCOc1ccc(S(=O)(=O)N2CCN(c3ccc(OC)cc3)CC2)c2cccnc12,34.8*,96.2,82.4,96.2,3.5,95.3
CC(=O)Cc1nsc(NC(=O)c2ccc(-c3cccc(C(F)(F)F)c3)o2)n1,21.4*,99.7,47.9,66.1,-1.0,44.9
O=C(Nc1ccccc1)c1ccsc1,nt,nt,94.5,nt,nt,98.9
CC1(C)CC(=O)c2c(O)c(-c3ccccc3)c(=O)n(-c3ccccc3)c2C1,nt,nt,96.9,nt,nt,93.9
CCOC(=O)c1ccc2c(c1)nc(COc1ccc(OC)cc1)n2CC,79.7,92.8,97.4,97.2,3.8,89.1
COc1ccccc1S(=O)(=O)Cc1ccc(C(=O)NC(C)c2ccc3c(c2)OCCO3)o1 (stereo not given),100.2,96.3,94.7,85.1,nt,97.8
CCC(C(=O)NCc1ccco1)N(C(=O)CNS(=O)(=O)c1ccccc1)c1ccc(OC)cc1 (stereo not given),105.3,96.2,95.2,98.5,5.0,91.5
COC(=O)c1ccc(NC(=O)c2ccc3c(c2)OCO3)cc1,79.0,95.3,81.0,90.4,6.3,86.8
CCC(=O)Nc1cccc(C(=O)c2ccccc2)c1,98.4,91.3,96.0,94.6,2.7,95.7
CCCCCCc1nc2ccccc2c(=O)n1NC(=O)c1c(O)c2cccc3c2n(c1=O)CC3,35.9*,99.2,nt,110.8,-2.9,nt
CCCCCCCC(=O)N/N=C/c1ccc([N+](=O)[O-])o1,nt,nt,88.0,nt,nt,90.8
O=S1(=O)C=C(Sc2nc3ccccc3s2)c2ccccc21,102.7,3.1*,1.9*,12.4*,6.1,1.2*
CCOC(=O)CCNC(C(=O)OCC)c1ccccc1 (stereo not given),93.9,105.7,101.1,108.0,1.0,96.5
COc1ccc(C(=O)N/N=C/c2sc3ccccc3c2O)cc1,nt,nt,3.3*,nt,nt,3.5*
Cc1c(CCOC(=O)C23CC4CC(CC(C)(C4)C2)C3)sc[n+]1Cc1ccccc1,nt,nt,2.9*,nt,nt,5.2
CN(c1cccc(Cl)c1)S(=O)(=O)c1cccc(C(=O)Nc2nc3ccccc3[nH]2)c1,nt,nt,9.8,nt,nt,6.8
COc1ccc2cc3cc(C(=O)Nc4ccc5c(c4)OCO5)oc3nc2c1,24.2*,108.1,58.7,10.4*,8.5,63.3
Cc1cc2cc(CN(Cc3ccco3)C(=O)NCc3ccccc3)c(=O)[nH]c2cc1C,76.7,95.3,92.3,97.0,6.2,88.1
COC(=O)C1=C(O)/C(=C\c2ccc(CNC(=O)C(=O)Nc3ccc(C)cc3)o2)N=C1C,25.4*,24.9*,35.5,59.9,2.4,38.5
Nc1ncnc2c1C1(CCCCC1)Cc1ccccc1-2,nt,nt,69.4,nt,nt,83.7
COc1cc2nc(N3CCN(C(=O)C4COc5ccccc5O4)CC3)nc(N)c2cc1OC (stereo not given),29.3*,98.9,4.6*,61.5,5.5,8.8
SMILES,H69AR growth 86K,Lung fibro prol,bCat KO growth,HUVEC inhibit,Candida biofilm,HCT116 PTEN-null
O=C(CCN1CCN(CCC(=O)c2ccccc2)CC1)c1ccccc1,1.2*,92.7,nt,95.7,6.2,nt
N#Cc1ncc(-c2ccc3c(c2)OCCOCCOCCOCCOCCO3)nc1C#N,nt,nt,3.8*,nt,nt,2.8*
O=C(NCc1cccs1)C1CCN(c2ccc(S(=O)(=O)N3CCOCC3)cc2Cl)CC1,17.6*,58.7,11.8,53.7,4.0,10.4
COc1cccc(NC(=S)N/N=C2/CCCCc3ccccc32)c1,nt,nt,72.4,nt,nt,71.7
CCc1ccc2[nH]c(=O)c(CN(Cc3nnnn3C3CCCC3)C3CCCCC3)cc2c1,11.9*,nt,1.8*,70.8,7.3,1.6*
O=C(NC(=S)N1CCN(c2ccc([N+](=O)[O-])cc2)CC1)c1ccccc1F,nt,nt,45.4,nt,nt,76.5
CCOC(=O)c1[nH]c(C)c(C(=O)Nc2cc(Cl)ccc2C)c1C,24.5*,59.2,14.9,65.0,5.7,15.8
CC1(c2ccc(OC(F)F)cc2)NC(=O)N(/N=C/c2c(O)ccc3ccccc23)C1=O (stereo not given),nt,nt,94.6,nt,nt,100.5
Cc1c(C(=O)OCC2CCCO2)[nH]c2c1C(=O)CC(c1ccco1)C2 (stereo not given),27.6*,56.9,15.7,57.0,-2.5,16.6
CCOc1ccc2[nH]c(=O)c(CN(Cc3cccs3)Cc3nnnn3C(C)(C)CC)cc2c1,27.8*,90.7,24.5,83.0,-3.1,20.7
C=C(CCC(=O)c1ccccc1)C(=O)c1ccccc1,nt,nt,0.4*,nt,nt,0.5*
CCc1nc2sc3c(c2c(=O)n1NC(=O)CCl)CCCC3,11.8*,96.7,86.4,81.5,5.4,92.2
CCOc1ccc(-c2cc(CCCC(=O)Nc3cccc(OC)c3)no2)cc1,22.8*,55.3,20.2,68.4,4.8,21.3
O=C(CN(C(=O)CCC(=O)Nc1ccccn1)c1ccc2c(c1)OCCO2)NCCc1ccccc1,7.0*,89.6,66.5,67.5,1.3,50.2
CCC(C)(C)NC(=O)C(c1ccc(C)o1)N(Cc1cccs1)C(=O)Cn1nnc2ccccc21 (stereo not given),48.7,43.3*,2.8*,79.3,-3.7,2.4*
CC(=O)c1cc(OC(=O)c2ccncc2)ccc1OC(=O)c1ccncc1,83.8,104.5,91.0,85.4,4.8,91.1
CCOC(=O)C1=C(C)OC(N)=C(C#N)C1c1c(C)nn(-c2ccc(C)cc2)c1Cl (stereo not given),88.7,96.3,64.8,85.9,0.7,66.8
CCOC(=O)C(Cc1ccccc1)NC(=O)Cn1nnc(-c2ccc(SC)cc2)n1 (stereo not given),96.8,98.7,92.0,103.9,4.0,94.3
CC1=CC(=O)C=C(C)C1=NOS(=O)(=O)c1ccccc1,0.7*,1.4*,1.6*,1.1*,-0.4,2.7*
Cc1ccc(/C=C/C2=Cc3c(sc(NC(=O)CSc4n[nH]c(N)n4)c3C#N)C(C)(C)C2)o1,28.5*,67.7,53.4,72.5,-0.2,58.9
